# From ChEMBL document CHEMBL1141076 (J Med Chem, 2005)
# pKd: −log10 of the molar value.
# How the values were obtained:
# [1] = molecular target: T1, Cyclic nucleotide-gated channel alpha-1 (Bos taurus, UniProt Q00194); experiment: Apparent dissociation constant against Cyclic nucleotide gated channel alpha 1 at 0 mV
# T1 sequence (Q00194 whole entry): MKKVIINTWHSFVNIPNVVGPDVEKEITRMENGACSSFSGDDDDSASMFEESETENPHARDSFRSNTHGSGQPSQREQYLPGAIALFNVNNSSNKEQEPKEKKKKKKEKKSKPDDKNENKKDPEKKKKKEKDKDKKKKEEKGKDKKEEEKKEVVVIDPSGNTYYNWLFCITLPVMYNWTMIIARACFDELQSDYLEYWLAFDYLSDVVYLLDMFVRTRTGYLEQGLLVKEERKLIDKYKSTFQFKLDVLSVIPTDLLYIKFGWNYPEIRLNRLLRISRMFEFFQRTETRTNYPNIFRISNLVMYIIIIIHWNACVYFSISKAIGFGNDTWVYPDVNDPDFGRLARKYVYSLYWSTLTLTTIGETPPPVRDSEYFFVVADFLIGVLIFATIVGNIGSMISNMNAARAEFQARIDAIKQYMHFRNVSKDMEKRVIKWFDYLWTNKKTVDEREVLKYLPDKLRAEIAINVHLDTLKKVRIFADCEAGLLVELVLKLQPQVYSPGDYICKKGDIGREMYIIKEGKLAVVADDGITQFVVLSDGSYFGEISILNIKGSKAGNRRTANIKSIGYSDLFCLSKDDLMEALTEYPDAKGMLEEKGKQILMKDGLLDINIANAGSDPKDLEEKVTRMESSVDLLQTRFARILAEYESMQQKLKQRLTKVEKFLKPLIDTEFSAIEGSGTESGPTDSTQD
# Summary of the method: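 CNGA1 (bovine) expressed in Xenopus oocytes from 5-25 ng cRNA; inside-out patches at room temperature in symmetrical 130 mM NaCl, 2 mM HEPES, 1 mM EGTA, 0.02 mM EDTA, pH 7.6, saturating cGMP with blocker in bath. Depolarizations -80 to +60 mV in 10 mV steps. Fraction of current remaining fitted with Woodhull equation, giving KD at 0 mV and zδ.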
# [2] = molecular target: T1, Cyclic nucleotide-gated channel alpha-1; experiment: Apparent dissociation constant against Cyclic nucleotide gated channel alpha 1 at +40 mV
# Summary of the method: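 Bovine CNGA1 cRNA injected (5-25 ng) into Xenopus oocytes kept at 18 °C; inside-out excised patches recorded 1-6 days later at room temperature. Identical pipet/bath solution: 130 mM NaCl, 2 mM HEPES, 1 mM EGTA, 0.02 mM EDTA, pH 7.6. Blocker added to bath with saturating cGMP; steps -80 to +40 mV. End-of-pulse current corrected for ion accumulation/depletion. KD from I+D/I-D = KD/(KD+[D]).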
pKd [1],pKd [2],Structure (SMILES)
5.27,5.51,CCCCNc1ccc(C(=O)OCC[N+](C)(C)CCCC)cc1
8.16,10.52,CCCCNc1ccc(C(=O)OCC[N+](C)(C)CCCNCCCN)cc1
2.40,2.60,CC(=O)NCCCCNc1ccc(C(=O)OCCN(C)C)cc1
2.00,2.64,CN(C)CCOC(=O)c1ccc(N)cc1
3.01,3.68,CN(C)CCOC(=O)c1ccc(NCCCCN)cc1
5.85,7.13,CCCCNc1ccc(C(=O)OCC[N+](C)(C)CCCN)cc1
